What was measured:
Mus musculus [1] = assay: Percent protection against chloroform induced tachycardia in mice at 398 mg/kg; type: functional
Rattus norvegicus [2] = assay: Anesthetic activity of compound (0.25%) was evaluated by duration of sciatic nerve block; NB= no blocks (0/10); type: functional, organism-based
How it was run: (§1)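 Rat sciatic nerve block: 0.2 mL of test solution (concentration as base, with 1:100 000 epinephrine) injected into the mid-thigh around the sciatic nerve trunk, both hind limbs. Five rats per concentration, so up to 10 blocks. Animals examined at frequent intervals for onset of and recovery from motor block. Duration given as mean ± standard deviation.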

Rattus norvegicus [3] = assay: Anesthetic activity of compound (1.0%) was evaluated by duration of sciatic nerve block; type: functional; how it was run: as §1
Rattus norvegicus [4] = assay: Anesthetic activity of compound (0.5%) was evaluated by duration of sciatic nerve block; type: functional; how it was run: as §1
Mus musculus [5] = species on record: Mus musculus; assay: Effective dose of compound that evoked CNS toxicity in mice in the form of ataxia; type: functional
How it was run: (§2)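 Mice dosed subcutaneously, groups of 10. Over a 20-min period they were watched for ataxia, convulsions, loss of righting reflex or death, then each was placed in chloroform-vapor-saturated air until respiration ceased. ED50 with 95% Fieller limits for protection against tachycardia, ataxia and convulsions, calculated by Berkson's logit chi-square method.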

Rattus norvegicus [6] = assay: Anesthetic activity of compound (2.0%) was evaluated by duration of sciatic nerve block
Mus musculus [7] = species on record: Mus musculus; assay: Effective dose of compound that evoked CNS toxicity in mice in the form of convulsions; type: functional; how it was run: as §2
Rattus norvegicus [8] = assay: Anesthetic activity of compound (0.125%) was evaluated by duration of sciatic nerve block; NB= no blocks (0/10); type: functional, organism-based; how it was run: as §1
[9] = Lethal dose of compound evaluated by administering intraperitoneally to female CRCD mice; type: toxicity, organism-based; conditions: mouse, in vivo, ip
How it was run: (§3)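 Female CRCD mice (20–25 g), in groups, given compound dissolved in isotonic saline or distilled water, either by tail-vein (iv) or intraperitoneal injection. Doses expressed as base. LD50 and 95% confidence limits calculated by the minimum logit chi-square method.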

Rattus norvegicus [10] = assay: Anesthetic activity of compound (0.125%) was evaluated by duration of sciatic nerve block; type: functional; how it was run: as §1
Rattus norvegicus [11] = assay: Anesthetic activity of compound (0.25%) was evaluated by duration of sciatic nerve block; type: functional; how it was run: as §1
Mus musculus [12] = assay: CNS toxicity expressed as percent of convulsions evoked in mice at a dose of 100 mg/kg; type: functional
Mus musculus [13] = assay: CNS toxicity expressed as percent of ataxia evoked in mice at a dose of 100 mg/kg; type: functional
Mus musculus [14] = assay: Percent protection against chloroform induced tachycardia in mice at 100 mg/kg; type: functional
[15] = Lethal dose of compound evaluated by administering intravenously to female CRCD mice; type: toxicity, organism-based; conditions: mouse, in vivo, iv; how it was run: as §3
Mus musculus [16] = species on record: Mus musculus; assay: Effective dose of compound that protects mice against chloroform induced tachycardia; type: functional; how it was run: as §2
Mus musculus [17] = assay: CNS toxicity expressed as percent of ataxia evoked in mice at a dose of 50.1 mg/kg; type: functional
Mus musculus [18] = assay: Percent protection against chloroform induced tachycardia in mice at 15.8 mg/kg; Inactive; type: functional
Mus musculus [19] = assay: CNS toxicity expressed as percent of convulsions evoked in mice at a dose of 631 mg/kg; type: functional
Mus musculus [20] = assay: Percent death against chloroform induced tachycardia in mice at 631 mg/kg; type: functional
How it was run: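 Mice in groups of 10, dosed subcutaneously, then watched for 20 min for ataxia, convulsions, loss of righting reflex or death. Survivors were placed individually in chloroform-vapour-saturated air until respiration ceased. Percent of animals dead at the single dose was recorded alongside protection, ataxia and convulsion counts.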

Mus musculus [21] = assay: CNS toxicity expressed as percent of ataxia evoked in mice at a dose of 631 mg/kg; type: functional
Mus musculus [22] = assay: Percent protection against chloroform induced tachycardia n mice at 631 mg/kg; Inactive; type: functional
Mus musculus [23] = assay: CNS toxicity expressed as percent of ataxia evoked in mice at a dose of 10 mg/kg; type: functional
Mus musculus [24] = assay: CNS toxicity expressed as percent of ataxia evoked in mice at a dose of 200 mg/kg; Inactive; type: functional
Mus musculus [25] = assay: CNS toxicity expressed as percent of convulsions evoked in mice at a dose of 200 mg/kg; Inactive; type: functional
Mus musculus [26] = assay: Percent protection against chloroform induced tachycardia in mice at 200 mg/kg; Inactive; type: functional
Mus musculus [27] = assay: CNS toxicity expressed as percent of ataxia evoked in mice at a dose of 79.4 mg/kg; type: functional
Mus musculus [28] = assay: Percent protection against chloroform induced tachycardia in mice at 79.4 mg/kg; Inactive; type: functional
Mus musculus [29] = assay: CNS toxicity expressed as percent of convulsions evoked in mice at a dose of 79.4 mg/kg; Inactive; type: functional

CCOc1ccc(NC(=O)C(CN(C)C)N(C)C)cc1OCC (centres undefined)
Protection (Mus musculus [1]): 50%
Duration (Rattus norvegicus [2]): No blocks
Duration (Rattus norvegicus [3]): 133 min
Duration (Rattus norvegicus [4]): 83 min
ED50 (Mus musculus [5]): 199 mg/kg
Duration (Rattus norvegicus [6]): 147 min
ED50 (Mus musculus [7]): 317 mg/kg
Duration (Rattus norvegicus [8]): No blocks

CCN(CC)CC(C(=O)Nc1ccc(OC)cc1C)N(CC)CC (centres undefined)
LD50 [9]: 102 mg/kg
Duration (Rattus norvegicus [10]): 162 min
Duration (Rattus norvegicus [3]): 150 min
Duration (Rattus norvegicus [11]): 151 min
Duration (Rattus norvegicus [4]): 157 min
Duration (Rattus norvegicus [6]): 184 min

CCN(CC)CC(C(=O)Nc1cccc(OC)c1)N(CC)CC (centres undefined)
Convulsions (Mus musculus [12]): 0%
Duration (Rattus norvegicus [10]): 77 min
Ataxia (Mus musculus [13]): 0%
Duration (Rattus norvegicus [3]): 145 min
Duration (Rattus norvegicus [11]): 87 min
Protection (Mus musculus [14]): 60%
Duration (Rattus norvegicus [4]): 100 min
Duration (Rattus norvegicus [6]): 265 min
LD50 [15]: 20 mg/kg

CCN(CC)CC(C(=O)Nc1cc(C)ccc1OC)N(CC)CC (centres undefined)
LD50 [9]: 81 mg/kg
Duration (Rattus norvegicus [10]): 94 min
Duration (Rattus norvegicus [3]): 273 min
Duration (Rattus norvegicus [11]): 125 min
Duration (Rattus norvegicus [4]): 166 min
ED50 (Mus musculus [5]): 96 mg/kg
ED50 (Mus musculus [16]): 106 mg/kg
ED50 (Mus musculus [7]): 137 mg/kg

CCN(CC)CC(C(=O)Nc1ccccc1OC)N(CC)CC (centres undefined)
LD50 [9]: 70 mg/kg
Duration (Rattus norvegicus [3]): 178 min
Duration (Rattus norvegicus [11]): 91 min
Duration (Rattus norvegicus [4]): 66 min
Duration (Rattus norvegicus [6]): 184 min
ED50 (Mus musculus [16]): 81 mg/kg
ED50 (Mus musculus [7]): 65 mg/kg
Ataxia (Mus musculus [17]): 40%

CCN(CC)CCC(=O)Nc1c(C)cccc1C
Duration (Rattus norvegicus [3]): 184 min
Duration (Rattus norvegicus [11]): 110 min
Duration (Rattus norvegicus [4]): 146 min
ED50 (Mus musculus [5]): 52 mg/kg
ED50 (Mus musculus [16]): 69 mg/kg

C=CCN(C)CC(C(=O)Nc1c(C)cccc1C)N(C)CC=C (centres undefined)
ED50 (Mus musculus [5]): 13 mg/kg
ED50 (Mus musculus [7]): 17 mg/kg
Protection (Mus musculus [18]): 30%

CCOc1ccccc1NC(=O)C(CN(C)CC)N(C)CC (centres undefined)
LD50 [9]: 94 mg/kg
Duration (Rattus norvegicus [10]): 78 min
Duration (Rattus norvegicus [3]): 189 min
Duration (Rattus norvegicus [11]): 105 min
Duration (Rattus norvegicus [4]): 136 min

CCCN(CC)CC(C(=O)Nc1ccccc1OC)N(CC)CCC (centres undefined)
Duration (Rattus norvegicus [10]): 80 min
Duration (Rattus norvegicus [11]): 116 min
Duration (Rattus norvegicus [4]): 260 min
LD50 [15]: 11 mg/kg

C#CCN(C)CC(C(=O)Nc1c(C)cccc1C)N(C)CC#C (centres undefined)
Convulsions (Mus musculus [19]): 40%
Death (Mus musculus [20]): 40%
Ataxia (Mus musculus [21]): 40%
Protection (Mus musculus [22]): 0%

CCCN(CC)CC(C(=O)Nc1ccc(OC)cc1C)N(CC)CCC (centres undefined)
LD50 [9]: 66 mg/kg
Duration (Rattus norvegicus [10]): 96 min
Duration (Rattus norvegicus [11]): 107 min
Duration (Rattus norvegicus [4]): 227 min

Cc1cccc(C)c1NC(=O)C(C)N (centres undefined) [TOCAINIDE]
Duration (Rattus norvegicus [3]): 79 min
Duration (Rattus norvegicus [4]): 44 min
ED50 (Mus musculus [5]): 146 mg/kg
ED50 (Mus musculus [16]): 250 mg/kg
LD50 [15]: 94 mg/kg

CCN(C)CC(C(=O)Nc1c(C)cccc1C)N(C)CC (centres undefined)
ED50 (Mus musculus [16]): 13 mg/kg
ED50 (Mus musculus [7]): 12 mg/kg
Ataxia (Mus musculus [23]): 100%

Cc1cccc(C)c1NC(=O)C1CNCCN1 (centres undefined)
Ataxia (Mus musculus [24]): 0%
Convulsions (Mus musculus [25]): 0%
Protection (Mus musculus [26]): 10%

COCCN(C)CC(C(=O)Nc1c(C)cccc1C)N(C)CCOC (centres undefined)
ED50 (Mus musculus [5]): 4.3 mg/kg
ED50 (Mus musculus [16]): 2.6 mg/kg
ED50 (Mus musculus [7]): 5.1 mg/kg

Cc1cccc(C)c1NC(=O)C(CN1CCOCC1)N1CCOCC1 (centres undefined)
Ataxia (Mus musculus [27]): 100%
Duration (Rattus norvegicus [10]): 72 min
Protection (Mus musculus [28]): 10%
Duration (Rattus norvegicus [3]): 138 min
Duration (Rattus norvegicus [11]): 72 min
Convulsions (Mus musculus [29]): 0%
Duration (Rattus norvegicus [4]): 102 min
Duration (Rattus norvegicus [6]): 193 min

CCOc1ccccc1NC(=O)C(CN(CC)CC)N(CC)CC (centres undefined)
LD50 [9]: 81 mg/kg
Duration (Rattus norvegicus [10]): 140 min
Duration (Rattus norvegicus [11]): 138 min
Duration (Rattus norvegicus [4]): 176 min

CCN(CC)CC(=O)Nc1c(C)cccc1C [LIDOCAINE]
Duration (Rattus norvegicus [3]): 162 min
Duration (Rattus norvegicus [11]): 102 min
Duration (Rattus norvegicus [4]): 123 min
ED50 (Mus musculus [5]): 42 mg/kg
ED50 (Mus musculus [16]): 61 mg/kg

Cc1cccc(C)c1NC(=O)C(CN1CCCC1)N1CCCC1 (centres undefined)
ED50 (Mus musculus [5]): 12 mg/kg
ED50 (Mus musculus [16]): 14 mg/kg
ED50 (Mus musculus [7]): 12 mg/kg

Cc1cccc(C)c1NC(=O)C(CN(C)C)N(C)C (centres undefined)
ED50 (Mus musculus [5]): 16 mg/kg
ED50 (Mus musculus [16]): 17 mg/kg
ED50 (Mus musculus [7]): 23 mg/kg

CCCN(CC)C(CC)C(=O)Nc1c(C)cccc1C (centres undefined) [ETIDOCAINE]
LD50 [9]: 56 mg/kg
Duration (Rattus norvegicus [10]): 156 min
Duration (Rattus norvegicus [11]): 222 min
Duration (Rattus norvegicus [4]): 279 min
LD50 [15]: 7 mg/kg

Cc1cccc(C)c1NC(=O)C(CN(C)C(C)C)N(C)C(C)C (centres undefined)
ED50 (Mus musculus [5]): 6 mg/kg
ED50 (Mus musculus [16]): 6.1 mg/kg
ED50 (Mus musculus [7]): 9.3 mg/kg
